Data reported in ChEMBL document CHEMBL1140313, “Potent inhibitors of subgenomic hepatitis C virus RNA replication through optimization of indole-N-acetamide allosteric inhibitors of the viral NS5B polymerase” (J Med Chem, 2005).

Experiments:
Huh-7 [1] = test: Effective concentration required to inhibit replication of subgenomic HCV RNA in HUH-7 cells in the presence of 10% fetal calf serum; type: functional, cell-based; conditions: Homo sapiens
Method in brief: (§1)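 Subgenomic HCV replicon in HUH-7 cells, run in medium with 10% fetal calf serum (a modification of Bartenschlager's method). EC50 was determined only for compounds giving >50% inhibition in an initial screen at a fixed 5 μM. Values are the arithmetic mean ± half-range or standard error of at least two independent determinations, or from a single experiment where noted.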

[2] = molecular target: T1, RNA-directed RNA polymerase (Hepacivirus hominis, UniProt O39930); test: Inhibitory activity against by hepatitis C virus NS5B polymerase
Method in brief: (§2)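 Purified ΔC55 NS5B polymerase assayed with heterogenic template RNA. IC50 values come from a single experiment or are arithmetic means of multiple experiments, as footnoted; some were measured in duplicate.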

Huh-7 [3] = test: Effective concentration required to inhibit replication of subgenomic HCV RNA in HUH-7 cells; type: functional, cell-based; conditions: Homo sapiens; method in brief: as §1
[4] = molecular target: T2, pregnane X receptor (PXR, NR1I2) (Homo sapiens, UniProt O75469); test: Inhibition of pregnane X receptor mediated activation of alkaline phosphatase reporter gene at 10 uM; type: functional
T2 sequence (O75469 whole entry): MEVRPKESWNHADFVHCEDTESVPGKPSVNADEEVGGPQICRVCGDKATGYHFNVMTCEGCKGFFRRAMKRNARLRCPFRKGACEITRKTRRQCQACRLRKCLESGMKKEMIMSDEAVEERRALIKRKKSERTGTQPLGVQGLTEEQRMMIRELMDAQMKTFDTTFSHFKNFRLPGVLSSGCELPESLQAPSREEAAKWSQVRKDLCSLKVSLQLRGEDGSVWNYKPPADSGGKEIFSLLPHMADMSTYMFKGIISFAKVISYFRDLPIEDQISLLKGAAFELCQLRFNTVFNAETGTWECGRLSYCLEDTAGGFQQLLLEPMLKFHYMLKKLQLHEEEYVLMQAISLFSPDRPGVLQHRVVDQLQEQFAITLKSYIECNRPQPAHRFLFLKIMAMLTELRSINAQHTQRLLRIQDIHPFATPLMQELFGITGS
Method in brief: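 HepG2 cells were cotransfected with a human PXR expression vector and a secreted alkaline phosphatase (SEAP) reporter driven by a synthetic PXR-responsive element. Cells were incubated 48 h with or without test compound, and SEAP activity was read with a commercial detection kit.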

Huh-7 [5] = test: Effective concentration required to inhibit replication of subgenomic HCV RNA in HUH-7 cells in the presence of 50% normal human serum; type: functional, cell-based
Method in brief: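 Subgenomic HCV replicon in HUH-7 cells run under high-serum conditions with 50% normal human serum in place of 10% fetal calf serum. EC50 values are the arithmetic mean ± half-range or standard error of at least two independent determinations.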

[6] = molecular target: T1, RNA-directed RNA polymerase; test: Inhibitory activity against hepatitis C virus NS5B polymerase enzyme; Range=6-9 nM; method in brief: as §2

T1 sequence (O39930 whole entry): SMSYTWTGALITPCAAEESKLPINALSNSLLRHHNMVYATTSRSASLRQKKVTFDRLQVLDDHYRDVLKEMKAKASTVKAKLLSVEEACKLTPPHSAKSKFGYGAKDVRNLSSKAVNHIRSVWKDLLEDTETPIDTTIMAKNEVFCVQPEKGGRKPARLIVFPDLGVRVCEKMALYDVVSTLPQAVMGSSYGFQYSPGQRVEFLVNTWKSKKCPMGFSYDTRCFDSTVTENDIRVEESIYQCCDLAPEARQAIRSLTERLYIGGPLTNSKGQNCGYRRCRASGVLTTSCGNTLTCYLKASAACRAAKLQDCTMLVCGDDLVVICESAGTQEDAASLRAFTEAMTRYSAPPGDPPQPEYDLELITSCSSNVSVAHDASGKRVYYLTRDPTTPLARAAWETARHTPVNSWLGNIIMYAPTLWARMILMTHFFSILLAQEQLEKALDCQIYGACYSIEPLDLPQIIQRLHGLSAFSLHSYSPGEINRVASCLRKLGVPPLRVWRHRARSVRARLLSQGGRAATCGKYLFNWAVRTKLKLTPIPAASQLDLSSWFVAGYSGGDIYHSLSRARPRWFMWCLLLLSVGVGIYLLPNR

Structure (SMILES)	EC50 (Huh-7 [1])	IC50 [2]	EC50 (Huh-7 [3])	also measured
CN(C)C(=O)Cn1c(-c2ccccc2)c(C2CCCCC2)c2ccc(C(=O)O)cc21	1500 nM	–	–	–
CN(C)C1CCN(C(=O)Cn2c(-c3ccccc3)c(C3CCCCC3)c3ccc(C(=O)O)cc32)C1 (centres undefined)	–	71 nM	700 nM	–
CN1CCCC(CN(C)C(=O)Cn2c(-c3cccc(F)c3)c(C3CCCCC3)c3ccc(C(=O)O)cc32)C1 (centres undefined)	–	–	–	inhibition at 10 µM [4]: 72%
CN1CCCC(CN(C)C(=O)Cn2c(-c3ccccc3)c(C3CCCC3)c3ccc(C(=O)O)cc32)C1 (centres undefined)	–	47 nM	400 nM	–
CN(C)C1CCN(C(=O)Cn2c(-c3ccccc3)c(C3CCCCC3)c3ccc(C(=O)O)cc32)CC1	300 nM	41 nM	–	inhibition at 10 µM [4]: 14%
C=Cc1c(C2CCCCC2)c2ccc(C(=O)O)cc2n1CC(=O)N1CCC(N(C)C)CC1	2800 nM	49 nM	–	–
CN(C)C1CCN(C(=O)Cn2c(-c3ccccc3)c(C3CCCCC3)c3cc(C(=O)O)ccc32)C1 (centres undefined)	–	244 nM	5000 nM	–
CN1CCN(C(=O)Cn2c(-c3ccccc3)c(C3CCCC3)c3ccc(C(=O)O)cc32)CC1	–	68 nM	800 nM	–
CN(C)Cc1cccc(-c2c(C3CCCCC3)c3ccc(C(=O)O)cc3n2CC(=O)N(C)C)c1	3300 nM	147 nM	–	–
CN1CCN(C(=O)Cn2c(-c3ccccc3)c(C3CCCCC3)c3ccc(C(=O)O)cc32)CC1	–	39 nM	500 nM	–
CCN(CC)C1CCN(C(=O)Cn2c(-c3ccc(OC)cc3)c(C3CCCCC3)c3ccc(C(=O)O)cc32)CC1	144 nM	–	–	EC50 (Huh-7 [5]): 422 nM; IC50 [6]: 9 nM
CN1CCN(C(=O)Cn2c(-c3ccc(Cl)cc3)c(C3CCCCC3)c3ccc(C(=O)O)cc32)CC1	–	12 nM	300 nM	–
O=C(O)c1ccc2c(c1)c(C1CCCCC1)c(-c1ccccc1)n2CC(=O)N1CCS(=O)(=O)CC1	–	–	> 5000 nM	–
CN(C)C1CCN(C(=O)Cn2c(-c3ccc(Cl)cc3)c(C3CCCCC3)c3ccc(C(=O)O)cc32)CC1	–	–	–	inhibition at 10 µM [4]: 15%
COc1ccc(-c2c(C3CCCCC3)c3ccc(C(=O)O)cc3n2CC(=O)N2CCC(N(C)C)CC2)cc1	158 nM	–	–	EC50 (Huh-7 [5]): 677 nM; IC50 [6]: 9 nM
CN(C)C(=O)Cn1c(-c2ccoc2)c(C2CCCCC2)c2ccc(C(=O)O)cc21	800 nM	31 nM	–	–
CC(C)N(C)C(=O)Cn1c(-c2ccc(Cl)cc2)c(C2CCCCC2)c2ccc(C(=O)O)cc21	–	11 nM	900 nM	–
CN(C)C1CCN(C(=O)Cn2c(-c3ccccc3)c(C3CCCC3)c3ccc(C(=O)O)cc32)C1 (centres undefined)	–	78 nM	1500 nM	–
CN(C)C(=O)CN(C)C(=O)Cn1c(-c2ccc(Cl)cc2)c(C2CCCCC2)c2ccc(C(=O)O)cc21	–	17 nM	1100 nM	–
CS(=O)(=O)N1CCN(C(=O)Cn2c(-c3ccc(Cl)cc3)c(C3CCCCC3)c3ccc(C(=O)O)cc32)CC1	–	7 nM	500 nM	–
CCc1c(C2CCCCC2)c2ccc(C(=O)O)cc2n1CC(=O)N1CCC(N(C)C)CC1	–	283 nM	–	–
CN(C)C(=O)CN(C)C(=O)Cn1c(-c2ccccc2)c(C2CCCC2)c2ccc(C(=O)O)cc21	–	–	> 5000 nM	–
CC(C)N(C)C(=O)Cn1c(-c2ccccc2)c(C2CCCCC2)c2ccc(C(=O)O)cc21	–	62 nM	1600 nM	–
CN1CCN(C(=O)Cn2c(-c3ccccc3)c(C3CCCCC3)c3cc(C(=O)O)ccc32)CC1	–	448 nM	3500 nM	–
CN(C)C1CCN(C(=O)Cn2c(C3=CCCCC3)c(C3CCCCC3)c3ccc(C(=O)O)cc32)CC1	400 nM	18 nM	–	–
CC(C)N(C)C(=O)Cn1c(-c2ccccc2)c(C2CCCCC2)c2cc(C(=O)O)ccc21	–	–	> 5000 nM	–
CS(=O)(=O)N1CCN(C(=O)Cn2c(-c3ccccc3)c(C3CCCCC3)c3ccc(C(=O)O)cc32)CC1	–	19 nM	900 nM	–

Structure (SMILES)	EC50 (Huh-7 [1])	IC50 [2]	EC50 (Huh-7 [3])	also measured
O=C(O)c1ccc2c(C3CCCCC3)c(-c3ccoc3)n(CC(=O)N3CCC(N4CCC4)CC3)c2c1	199 nM	–	–	EC50 (Huh-7 [5]): 633 nM; IC50 [6]: 9 nM
O=C(Cn1c(-c2ccc(Cl)cc2)c(C2CCCCC2)c2ccc(C(=O)O)cc21)NCC1CC1	–	8 nM	1400 nM	–
CC(C)N(C)Cc1cccc(-c2c(C3CCCCC3)c3ccc(C(=O)O)cc3n2CC(=O)N(C)C)c1	1100 nM	78 nM	–	–
O=C(O)c1ccc2c(C3CCCCC3)c(-c3ccc(Cl)cc3)n(CC(=O)N3CCS(=O)(=O)CC3)c2c1	–	11 nM	900 nM	–
CN(C)C(=O)Cn1c(-c2cccnc2)c(C2CCCCC2)c2ccc(C(=O)O)cc21	13000 nM	332 nM	–	–
CN(C)Cc1ccc(-c2c(C3CCCCC3)c3ccc(C(=O)O)cc3n2CC(=O)N(C)C)cc1	17600 nM	920 nM	–	–
O=C(Cn1c(-c2ccccc2)c(C2CCCCC2)c2ccc(C(=O)O)cc21)NCC1CC1	–	63 nM	1300 nM	–
CN1CCCC(CN(C)C(=O)Cn2c(-c3ccccc3)c(C3CCCCC3)c3cc(C(=O)O)ccc32)C1 (centres undefined)	–	–	> 5000 nM	–
CN(C)C1CCN(C(=O)Cn2c(C3CCCCC3)c(C3CCCCC3)c3ccc(C(=O)O)cc32)CC1	4000 nM	72 nM	–	–
CN(C)C(=O)Cn1c(-c2cccc(CN3CCCC(F)(F)C3)c2)c(C2CCCCC2)c2ccc(C(=O)O)cc21	600 nM	18 nM	–	–
O=C(O)c1ccc2c(C3CCCC3)c(-c3ccccc3)n(CC(=O)N3CCS(=O)(=O)CC3)c2c1	–	–	> 5000 nM	–
CN(C)C(=O)CN(C)C(=O)Cn1c(-c2ccccc2)c(C2CCCCC2)c2ccc(C(=O)O)cc21	–	98 nM	1900 nM	–
CN(C)C1CCN(C(=O)Cn2c(-c3cccc(F)c3)c(C3CCCCC3)c3ccc(C(=O)O)cc32)CC1	–	–	–	inhibition at 10 µM [4]: 10%
CC(C)N(C)C(=O)Cn1c(-c2ccccc2)c(C2CCCC2)c2ccc(C(=O)O)cc21	–	–	> 5000 nM	–
CN(C)C(=O)Cn1c(-c2ccncc2)c(C2CCCCC2)c2ccc(C(=O)O)cc21	6700 nM	134 nM	–	–
C#Cc1c(C2CCCCC2)c2ccc(C(=O)O)cc2n1CC(=O)N1CCC(N(C)C)CC1	–	228 nM	–	–
CN(C)C(=O)CN(C)C(=O)Cn1c(-c2ccccc2)c(C2CCCCC2)c2cc(C(=O)O)ccc21	–	–	> 5000 nM	–
O=C(O)c1ccc2c(C3CCCCC3)c(-c3ccccc3)n(CC(=O)N3CCS(=O)(=O)CC3)c2c1	–	43 nM	1600 nM	–
CN1CCCC(CN(C)C(=O)Cn2c(-c3ccc(Cl)cc3)c(C3CCCCC3)c3ccc(C(=O)O)cc32)C1 (centres undefined)	–	12 nM	300 nM	inhibition at 10 µM [4]: 92%
O=C(Cn1c(-c2ccccc2)c(C2CCCCC2)c2cc(C(=O)O)ccc21)NCC1CC1	–	–	> 5000 nM	–
CN(C)Cc1cc(-c2c(C3CCCCC3)c3ccc(C(=O)O)cc3n2CC(=O)N(C)C)ccc1Cl	2700 nM	78 nM	–	–
CS(=O)(=O)N1CCN(C(=O)Cn2c(-c3ccccc3)c(C3CCCC3)c3ccc(C(=O)O)cc32)CC1	–	–	> 5000 nM	–
CS(=O)(=O)N1CCN(C(=O)Cn2c(-c3ccccc3)c(C3CCCCC3)c3cc(C(=O)O)ccc32)CC1	–	–	> 5000 nM	–
O=C(Cn1c(-c2ccccc2)c(C2CCCC2)c2ccc(C(=O)O)cc21)NCC1CC1	–	–	> 5000 nM	–
COc1ccc(-c2c(C3CCCCC3)c3ccc(C(=O)O)cc3n2CC(=O)N(C)C)cn1	1800 nM	69 nM	–	–
CN(C)C1CCN(C(=O)Cn2c(-c3ccc(Cl)cc3)c(C3CCCCC3)c3ccc(C(=O)O)cc32)C1 (centres undefined)	–	13 nM	200 nM	–
